Common to all, as to format: ADME
Data set [1] concerns the target T1, UDP-glucuronosyltransferase 1A10 (Homo sapiens, UniProt Q9HAW8).
T1 sequence (Q9HAW8 whole entry): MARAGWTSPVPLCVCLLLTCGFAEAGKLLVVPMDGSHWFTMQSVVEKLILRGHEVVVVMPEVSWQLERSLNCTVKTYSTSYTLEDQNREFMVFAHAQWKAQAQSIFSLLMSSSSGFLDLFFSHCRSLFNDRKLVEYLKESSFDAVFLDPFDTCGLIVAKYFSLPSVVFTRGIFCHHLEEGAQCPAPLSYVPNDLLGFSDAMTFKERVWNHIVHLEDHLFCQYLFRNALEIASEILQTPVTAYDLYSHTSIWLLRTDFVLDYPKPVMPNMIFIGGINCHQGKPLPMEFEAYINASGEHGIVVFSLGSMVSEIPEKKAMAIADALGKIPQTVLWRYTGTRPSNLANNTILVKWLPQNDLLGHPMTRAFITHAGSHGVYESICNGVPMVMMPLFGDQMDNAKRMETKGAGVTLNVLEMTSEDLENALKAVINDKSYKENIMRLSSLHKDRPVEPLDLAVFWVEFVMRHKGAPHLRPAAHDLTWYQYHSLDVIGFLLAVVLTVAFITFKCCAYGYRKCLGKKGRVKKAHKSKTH
The experiment in a line: Activity of human UGT1A10 expressed in microsomes isolated from baculovirus infected insect cell assessed as enzyme-mediated (2S,3S,4S,5R,6R)-6-((1-carboxy-2-(4-((6-methoxy-1-methyl-1H-benzo[d]imidazol-2-yl)methoxy)phenyl)ethylthio)carbonylamino)-3,4,5-trihydroxytetrahydro-2H-pyran-2-carboxylic acid formation at 20 uM after 4 hrs by radio-HPLC/LC-MS/MS analysis in presence of UDPGA. Put shortly:
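Alamethicin (50 μg/mg protein, 15 min on ice) pretreated expressed human UGT microsomes (1 mg/ml protein) from baculovirus-infected insect cells. Incubation with [¹⁴C]rivoglitazone (20 μM) in 100 mM Tris-HCl (pH 7.5) with 10 mM MgCl₂, started by 5 mM UDPGA, 4 h at 37°C with shaking. UGT insect-cell control supersomes were run alongside. Acetonitrile stop, concentrated supernatant analysed by radio-HPLC, LC-MS and LC-MS/MS.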

The target of another data set is T2, Cytochrome P450 2C8 (Homo sapiens, UniProt P10632).
T2 sequence (P10632 whole entry): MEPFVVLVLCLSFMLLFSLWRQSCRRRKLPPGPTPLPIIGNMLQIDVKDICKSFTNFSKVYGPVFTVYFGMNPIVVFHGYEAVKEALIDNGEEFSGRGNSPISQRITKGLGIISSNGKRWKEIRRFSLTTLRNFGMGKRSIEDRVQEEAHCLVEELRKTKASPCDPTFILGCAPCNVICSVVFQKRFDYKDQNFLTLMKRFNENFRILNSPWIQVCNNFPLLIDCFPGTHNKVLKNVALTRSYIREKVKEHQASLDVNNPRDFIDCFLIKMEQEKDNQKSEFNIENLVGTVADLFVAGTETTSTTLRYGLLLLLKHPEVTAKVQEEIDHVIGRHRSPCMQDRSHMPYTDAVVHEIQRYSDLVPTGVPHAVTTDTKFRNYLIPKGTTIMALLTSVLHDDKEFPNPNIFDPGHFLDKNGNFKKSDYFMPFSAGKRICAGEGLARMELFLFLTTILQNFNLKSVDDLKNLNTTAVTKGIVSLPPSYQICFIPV
The data set can be described thus: Activity of human CYP2C8 expressed in microsomes isolated from baculovirus infected insect cell assessed as enzyme-mediated (2S,3S,4S,5R,6R)-6-((1-carboxy-2-(4-((6-methoxy-1-methyl-1H-benzo[d]imidazol-2-yl)methoxy)phenyl)ethylthio)carbonylamino)-3,4,5-trihydroxytetrahydro-2H-pyran-2-carboxylic acid formation at 20 uM after 2 hrs by radio-HPLC/LC-MS/MS analysis in presence of NADPH-generating system/SAM.

A further data set concerns the target Cytochrome P450 2D6 (Homo sapiens, UniProt P10635). The experiment in a line: Activity of human CYP2D6 expressed in microsomes isolated from baculovirus infected insect cell assessed as enzyme-mediated 5-(4-((6-methoxy-1H-benzo[d]imidazol-2-yl)methoxy)benzyl)thiazolidine-2,4-dione formation at 20 uM after 2 hrs by radio-HPLC/LC-MS/MS analysis in presence of NADPH-generating system and NADPH-generating system/SAM.

Data set [2] deals with Liver microsome. The data set can be described thus: Drug metabolism in Sprague-Dawley rat liver microsomes assessed as formation of 5-(4-((6-hydroxy-1-methyl-1H-benzo[d]imidazol-2-yl)methoxy)benzyl)thiazolidine-2,4-dione at 20 uM after 2 hrs by radio-HPLC/LC-MS/MS analysis in presence of NADPH-generating system and NADPH-generating system/SAM. (In general: Microsomes from liver hold many membrane-bound enzymes, among them those of drug oxidation.)

Data set [3] relates to Liver microsome. The experiment in a line: Drug metabolism in Sprague-Dawley rat liver microsomes assessed as formation of 5-hydroxy-5-(4-((6-methoxy-1-methyl-1H-benzo[d]imidazol-2-yl)methoxy)benzyl)thiazolidine-2,4-dione at 20 uM after 2 hrs by radio-HPLC/LC-MS/MS analysis in presence of NADPH-generating system and NADPH-generating system/SAM.
The next data set addresses Cytochrome P450 3A5 (Homo sapiens, UniProt P20815). The experiment in a line: Activity of human CYP3A5 expressed in microsomes isolated from baculovirus infected insect cell assessed as enzyme-mediated (2S,3S,4S,5R,6R)-3,4,5-trihydroxy-6-(5-(4-((6-methoxy-1-methyl-1H-benzo[d]imidazol-2-yl)methoxy)benzyl)-2,4-dioxothiazolidin-3-yl)tetrahydro-2H-pyran-2-carboxylic acid formation at 20 uM after 2 hrs by radio-HPLC/LC-MS/MS analysis in presence of UDPGA and UDPGA/SAM.

In a further data set the target is Cytochrome P450 2C9 (Homo sapiens, UniProt P11712). The data set can be described thus: Activity of human CYP2C9 expressed in microsomes isolated from baculovirus infected insect cell assessed as enzyme-mediated (2S,3S,4S,5R,6R)-6-((1-carboxy-2-(4-((6-methoxy-1-methyl-1H-benzo[d]imidazol-2-yl)methoxy)phenyl)ethylthio)carbonylamino)-3,4,5-trihydroxytetrahydro-2H-pyran-2-carboxylic acid formation at 20 uM after 2 hrs by radio-HPLC/LC-MS/MS analysis in presence of NADPH-generating system/SAM.
Chain of Cytochrome P450 2C9 (P11712 whole entry): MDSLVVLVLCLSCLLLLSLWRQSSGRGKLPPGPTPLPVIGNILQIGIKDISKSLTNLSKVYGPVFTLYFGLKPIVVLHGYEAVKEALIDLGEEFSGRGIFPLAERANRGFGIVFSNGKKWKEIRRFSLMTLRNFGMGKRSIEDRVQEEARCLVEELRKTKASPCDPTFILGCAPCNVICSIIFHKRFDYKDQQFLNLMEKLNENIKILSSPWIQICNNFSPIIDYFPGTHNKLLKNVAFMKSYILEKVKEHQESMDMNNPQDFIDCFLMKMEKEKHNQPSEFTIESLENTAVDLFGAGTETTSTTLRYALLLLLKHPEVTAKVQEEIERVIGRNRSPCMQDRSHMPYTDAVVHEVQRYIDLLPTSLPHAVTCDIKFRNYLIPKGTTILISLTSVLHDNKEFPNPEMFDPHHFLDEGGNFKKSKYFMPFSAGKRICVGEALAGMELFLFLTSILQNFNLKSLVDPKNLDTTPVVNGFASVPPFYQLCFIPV

Chain of Cytochrome P450 3A5 (P20815 whole entry): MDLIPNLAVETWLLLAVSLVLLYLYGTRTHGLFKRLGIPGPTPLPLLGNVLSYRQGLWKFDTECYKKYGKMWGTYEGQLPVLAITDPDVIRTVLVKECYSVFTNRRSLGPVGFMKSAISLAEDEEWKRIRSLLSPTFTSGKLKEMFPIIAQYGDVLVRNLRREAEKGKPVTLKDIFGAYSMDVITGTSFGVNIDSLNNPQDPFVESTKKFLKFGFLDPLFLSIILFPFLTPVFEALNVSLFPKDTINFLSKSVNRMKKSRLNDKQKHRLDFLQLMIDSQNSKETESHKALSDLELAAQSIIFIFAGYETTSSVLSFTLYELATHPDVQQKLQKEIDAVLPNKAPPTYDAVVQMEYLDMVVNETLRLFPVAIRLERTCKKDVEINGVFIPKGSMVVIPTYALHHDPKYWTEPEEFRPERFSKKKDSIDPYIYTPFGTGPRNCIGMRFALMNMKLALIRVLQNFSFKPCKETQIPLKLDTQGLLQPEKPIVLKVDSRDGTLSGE
Chain of Cytochrome P450 2D6 (P10635 whole entry): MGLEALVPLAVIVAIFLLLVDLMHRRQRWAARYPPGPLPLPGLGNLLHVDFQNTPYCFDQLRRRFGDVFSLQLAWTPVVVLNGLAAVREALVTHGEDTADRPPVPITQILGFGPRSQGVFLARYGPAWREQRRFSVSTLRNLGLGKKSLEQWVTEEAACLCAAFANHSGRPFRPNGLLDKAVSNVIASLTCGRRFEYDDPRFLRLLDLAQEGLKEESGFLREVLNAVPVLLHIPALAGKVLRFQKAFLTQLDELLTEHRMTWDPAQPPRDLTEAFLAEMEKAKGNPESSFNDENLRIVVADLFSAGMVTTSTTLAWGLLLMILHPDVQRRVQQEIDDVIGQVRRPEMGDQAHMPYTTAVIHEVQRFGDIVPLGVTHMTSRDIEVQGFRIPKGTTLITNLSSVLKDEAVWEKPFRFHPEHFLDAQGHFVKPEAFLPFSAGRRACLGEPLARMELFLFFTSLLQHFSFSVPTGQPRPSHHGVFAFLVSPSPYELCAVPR

In the case of `COc1ccc2nc(COc3ccc(C[14CH]4SC(=O)NC4=O)cc3)n(C)c2c1.Cl` (racemic), the Drug metabolism result in data set [1] is “metabolite_not_detected”; on Cytochrome P450 2C8 it was “metabolite_not_detected”; at Cytochrome P450 2D6 it was “metabolite_detected”; in the data set with Liver microsome [2], “metabolite_detected”; in the data set with Liver microsome [3], “metabolite_detected”; on Cytochrome P450 3A5, “metabolite_not_detected”. Moreover, the Drug metabolism result on Cytochrome P450 2C9 was “metabolite_not_detected”.

(Values after ChEMBL document CHEMBL3526048, “In vitro metabolism of rivoglitazone, a novel peroxisome proliferator-activated receptor γ agonist, in rat, monkey, and human liver microsomes and freshly isolated hepatocytes” (Drug Metab Dispos, 2011).)
